Bioassay records as filed in PubChem BioAssay.
SENP6 block: SENP6 protease inhibition; Recombinant SENP6 catalytic domain, aminoluciferin luminescence; inhibition, % at 10 µM; 330,000 compounds, 1.8% hits; Q9GZR1;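 active means inhibition above about 50% at the single tested dose, limit read from the data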;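 further: plate controls were DMSO wells with enzyme for no effect and DMSO wells lacking enzyme for full effect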
Target sequence (Q9GZR1 628-1112 limits assumed): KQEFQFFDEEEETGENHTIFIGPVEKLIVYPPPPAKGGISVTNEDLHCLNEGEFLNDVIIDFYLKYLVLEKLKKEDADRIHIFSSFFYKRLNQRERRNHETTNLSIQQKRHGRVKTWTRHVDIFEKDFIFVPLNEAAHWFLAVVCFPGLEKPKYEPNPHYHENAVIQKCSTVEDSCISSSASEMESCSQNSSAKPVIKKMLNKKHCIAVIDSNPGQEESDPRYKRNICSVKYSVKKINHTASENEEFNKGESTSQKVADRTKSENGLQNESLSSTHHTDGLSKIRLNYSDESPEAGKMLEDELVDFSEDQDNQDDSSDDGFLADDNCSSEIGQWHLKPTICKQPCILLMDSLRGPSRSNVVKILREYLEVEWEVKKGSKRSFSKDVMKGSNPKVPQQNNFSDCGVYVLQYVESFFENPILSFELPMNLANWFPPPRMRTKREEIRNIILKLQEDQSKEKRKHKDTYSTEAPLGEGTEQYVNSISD
Apaf-1 inh: inhibitors of human Apaf-1 apoptosome | reconstituted apoptosome caspase-3 activity, DEVD-Rh110 fluorescence | inhibition, % at 20 µM | 330,000 compounds, 0.71% hits; active means inhibition of at least 40% at 20 µM;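 further: plate controls were DMSO wells for no effect and DEVD-CHO caspase inhibitor wells for full effect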
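Medium: Hepes buffer, pH 7.5 / System: biochemical Apaf-1 apoptosome reconstitution / Measured by: Rh110 fluorescence, excitation 480 nm, emission 540 nm / Times: compound with Apaf-1, dATP, procaspase-3 30 min, then 50 min reaction, room temperature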
SENP8 block-1: inhibitors of human SENP8 protease. Q96LD8. recombinant SENP8, Nedd8 substrate fluorescence. inhibition, % at 20 µM. 360,000 compounds, 0.64% hits. AID 602440; in the data active means inhibition mostly above about 40%, no sharp cut-off; inactive means mostly below about 27%
Target sequence (Q96LD8 whole entry, looked up): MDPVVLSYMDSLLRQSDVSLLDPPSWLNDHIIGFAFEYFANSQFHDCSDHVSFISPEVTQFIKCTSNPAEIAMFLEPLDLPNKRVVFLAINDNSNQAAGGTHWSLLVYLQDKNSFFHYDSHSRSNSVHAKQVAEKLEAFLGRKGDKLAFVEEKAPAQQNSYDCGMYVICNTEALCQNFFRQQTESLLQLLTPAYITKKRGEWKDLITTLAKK
SENP8 block-2: inhibitors of human SENP8 protease; inhibition, % at 10 µM; 330,000 compounds, 1.2% hits; Q96LD8; AID 2540; purified SENP8, Z-RLRGG-aminoluciferin cleavage, luminescence; in the data active means inhibition above about 50%
SENP7 block: SENP7 protease inhibition | Q9BQF6 | recombinant SENP7, Z-RLRGG-aminoluciferin luminescence, 40 min | inhibition, % at 5 µM | 330,000 compounds, 1.5% hits | AID 434973;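 active means inhibition above about 50% at the single test dose, limit read from the data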;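 further: plate controls were DMSO with enzyme for no effect and no enzyme buffer wells for full effect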
SENP1 FRET inh: blocks the human SENP1 SUMO protease catalytic domain | 360,000 compounds, 0.21% hits | AID 624204 | inhibition, % at 10 µM | Q9P0U3 | recombinant SENP1 catalytic domain, CyPet-SUMO1-YPet FRET cleavage;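 active means inhibition at least 30% at 10 µM, raw YFP signal under a set limit, fluorescence ratio 0.5 to 1.5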;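 further: 0% = enzyme with DMSO and 100% = no enzyme wells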
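System: Recombinant human SENP1 catalytic domain, His6-tagged | Incubation: Enzyme reaction for 50 min at room temperature, dark | Medium: Tris pH 8 with BME, BSA, NP40 and catalase | Also added: 25 nM SUMO1 FRET substrate | Compound: 10 µM single point, 0.5% DMSO | Measured by: FRET fluorescence in CFP and YFP emission channels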
Apaf-1 inh conf2: confirmation of Apaf-1 inhibitors; 1,800 compounds, 25% hits; reconstituted apoptosome, caspase-3 DEVD-Rh110 fluorescence; AID 504614; shares compounds with Apaf-1 inh; inhibition, % at 20 µM;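 active means mean inhibition of at least 40% at 20 µM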;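 further: plate controls were DMSO wells for no effect and DEVD-CHO caspase inhibitor control wells for full effect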
Rh110 quench: interferes with Rh110 fluorescence, flagging false Apaf-1 inhibitors | 1,800 tested, under 10 active | Rh110 fluorescence interference, quenched caspase reaction | AID 504615 | activation (fluorescence interference), % at 20 µM | shares compounds with Apaf-1 inh;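 active means signal rise of 40% or more at 20 µM, treated as a fluorescence artifact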
Fluor interf inh: counter-screen for Apaf-1 inhibitors: fluorescence interference, dose response; shares compounds with Apaf-1 inh; fluorescence interference counterscreen, Apaf-1 assay format; IC50, µM; 460 tested, under 10 active; AID 588538; call rule not given here
SENP8 inh conf: confirmation of human SENP8 protease inhibitors; inhibition, % at 25 µM; 1,400 compounds, 15% hits; shares compounds with SENP8 block-1; purified SENP8, Nedd8-AMC/pro-Nedd8 cleavage fluorescence, 30 min; in the data active means inhibition mostly above about 39%, no sharp cut-off; inactive means mostly below about 34%
Active calls of the source: *; / = not tested or not shown. Shown are actives, neighbours in structure and some others; about 2.9% of the full set was active somewhere.

SMILES	SENP6 block	Apaf-1 inh	SENP8 block-1	SENP8 block-2	SENP7 block	SENP1 FRET inh	Apaf-1 inh conf2	Rh110 quench	SENP8 inh conf	others
COC(=O)/C(=C/Nc1ccc(O)cc1)[N+](=O)[O-]	-6.4	91.2*	74.4*	-30.8	17.8	0.6	15.8	11.7	17.4
COc1ccccc1N1CCN(CCCCOc2cccc3ccccc23)CC1	3.3	12.8	29.3	-6.7	8.9	1.4	/	/	/
COc1ccc(C(=O)Cn2nc(CNc3ccc(Br)cc3)[n+]3c2CCCCC3)cc1	12.3	6.8	23.6	0.3	10.5	1.1	/	/	/
Cn1ccnc1Sc1cc(Cl)ccc1[N+](=O)[O-]	-19.5	1.7	15.3	-3.2	-9.9	1.1	/	/	/
C[C@H](NC(=O)c1ncn2c1C(=O)NC[C@H]2C)C(=O)OC(C)(C)C	/	/	-4.4	/	/	2.9	/	/	/
COc1ccc2c(c1)Cc1sc(NC(=O)c3cccnc3)nc1-2	89.0*	88.6*	63.9*	85.8*	84.3*	-1.5	30.3	3.7	24.8
COc1ccc(-c2cc(C(F)(F)F)c3c(N)c(C(=O)NCCSC)sc3n2)cc1	14.0	6.3	-486.6	16.2	1.9	-26.4	/	/	/
CCN(CC)c1nc2c(c(=O)[nH]c(=O)n2C)n1CCOc1ccccc1	-10.3	10.5	11.9	-3.2	-13.0	2.8	/	/	/
CSCC[C@H](N)C(=O)N1CCC(C(=O)N[C@H](C(=O)NCc2ccccc2F)C(C)C)CC1	-5.3	-6.3	48.5*	-2.7	-4.3	-0.4	/	/	-6.0
CCOC(=O)c1nn(-c2ccccc2C)c(=O)c2c(N)scc12	46.2	46.7*	47.0*	-3.6	1.2	1.8	12.4	-14.8	41.2
CC1(C(=O)Nc2ccc3ccccc3c2)CCC(=O)N1C1CC1 (stereo unspecified)	/	/	13.0	/	/	-1.6	/	/	/
CCOC(=O)COc1ccc(/C=C2/SC(=Nc3ccccc3)N(Cc3cccnc3)C2=O)cc1OC	-2.3	13.4	43.0*	-1.4	8.4	-1.0	/	/	19.1
COc1cccc(NC(=O)CN(C)CC(=O)Nc2cccc(C(F)(F)F)c2)c1	9.1	4.6	16.6	-3.0	0.4	3.3	/	/	/
COc1cc(O)c(NC(C)=O)c2nonc12	16.7	86.5*	59.8*	6.9	18.6	1.7	23.2	8.4	33.0
Nc1cccc2nsnc12	40.1	67.7*	48.5*	11.4	23.5	10.9	13.9	-4.6	12.6
C/C=C/c1cccc(-c2nc(C(=O)N3CCOCC3)cc3c2[C@H](CCO)N(C(=O)NC(C)C)C3)c1	/	/	13.3	/	/	0.9	/	/	/
O=[N+]([O-])c1ccc(-c2csc(N3CCCCCC3)n2)cc1	-13.3	7.5	28.4	4.5	1.0	-2.8	/	/	/
COc1cc(OC)c2c(=O)cc(-c3cccnc3)oc2c1	/	/	-308.9	/	/	1.8	/	/	/
CCOc1cc(/C=N/N=C(N)N)ccc1OCc1ccc(Cl)cc1	/	/	6.7	/	/	0.0	/	/	/
CC(=O)OCCN(C)c1cc(SC(C)C)c2nonc2c1[N+](=O)[O-]	4.1	0.6	1.4	0.2	1.9	4.8	/	/	/
O=c1[nH]nc(CNc2ccc(O)cc2)c2ccccc12	10.3	94.5*	114.4*	-0.7	48.7	10.1	4.3	-0.1	26.5
CC1=NN(c2ccc(S(=O)(=O)O)cc2Cl)C(=O)C1	9.3	66.2*	75.6*	-6.4	5.1	-0.4	18.7	-2.6	9.7
CCN1CCN(c2ccc(S(=O)(=O)N3CCOCC3)cc2NC(=O)CC(NC(C)=O)c2ccccc2)CC1 (stereo unspecified)	/	/	-0.4	/	/	-1.9	/	/	/
Cc1cccc(-n2ncc3c(N4CCC5(CC4)OCCO5)ncnc32)c1	-14.3	15.5	7.9	-13.3	-18.3	2.1	/	/	/
COc1ccc(CNC(=O)[C@H](Cc2ccccc2)NC(=O)C2CCN(C(=O)[C@H](C)N)CC2)cc1	-4.0	-6.7	50.8*	-1.3	-3.8	4.7	/	/	9.2
SMILES	SENP6 block	Apaf-1 inh	SENP8 block-1	SENP8 block-2	SENP7 block	SENP1 FRET inh	Apaf-1 inh conf2	Rh110 quench	SENP8 inh conf	others
CCOC(=O)CN1C(=O)S/C(=C/c2ccc(O)c([N+](=O)[O-])c2)C1=O	-9.0	-6.5	47.7*	-16.5	4.2	3.6	/	/	5.8
CCCCOc1cc(NCc2ccccc2)c2ncn(C(C)C)c2c1	-2.7	61.2*	50.8*	8.2	17.7	1.8	47.0*	14.4	64.7*	Fluor interf inh=>100
CSc1nsc(/C=C/Nc2ccc(F)cc2F)c1C#N	-5.2	9.0	-99.1	4.7	-10.4	-20.1	/	/	/
CC1=NN(c2cccc(Cl)c2)C(=O)C1	-4.8	74.8*	63.9*	7.3	19.9	2.6	21.0	6.0	54.8*
O=C1CCCC2=C1C1(O)C(=O)c3ccccc3C1(O)O2 (stereo unspecified)	21.5	92.1*	51.4*	11.8	27.8	1.6	71.9*	-1.5	89.5*	Fluor interf inh=>100
CCCCOc1ccc(-c2ncc(Cl)cn2)cc1	7.5	-1.3	9.0	-16.3	2.6	-15.9	/	/	/
CN(C)C=Nc1c(Br)cc(Br)c2nonc12	39.1	42.9*	58.0*	22.6	11.6	43.5	38.9	1.6	44.5*
CCOc1ccc(Br)cc1C1=NN(C(C)=O)C(c2ccc([N+](=O)[O-])s2)O1 (stereo unspecified)	42.3	23.8	59.8*	27.7	23.8	-3.6	/	/	56.1*
O=c1cc(-c2cccc([N+](=O)[O-])c2)[nH][nH]1	4.6	67.8*	42.9*	1.2	11.1	3.7	17.9	10.6	-1.1
O=C(C[C@@H]1C[C@@H]2c3cc(NS(=O)(=O)c4ccc(F)cc4)ccc3O[C@@H]2[C@@H](CO)O1)NC1CCCCC1	/	/	6.2	/	/	-0.7	/	/	/
O=C1C(=O)N(c2nccs2)C(c2ccccc2F)/C1=C(\O)c1ccc2c(c1)OCCO2 (stereo unspecified)	11.1	-40.1	-26.3	3.2	2.1	13.4	/	/	/
Cc1cc2c(N)cccc2nn1	91.4*	96.8*	113.6*	95.5*	46.8	15.1	26.6	-0.2	45.2*
COc1ccc(-c2cc(=O)n(CCC#N)[nH]2)cc1	22.2	94.3*	43.2*	9.7	28.3	2.9	7.2	-5.8	40.0
Cc1ccc([N+](=O)[O-])cc1NC(=S)NC(=O)C(C)(C)C	-0.5	-15.4	7.8	-0.5	-5.3	0.8	/	/	/
COc1cc(Br)c(C(=O)c2nccc3cc(OC)c(OC)cc23)cc1OC	89.9*	88.8*	112.8*	94.9*	91.8*	31.3	79.1*	2.9	100.6*	Fluor interf inh=>100
COc1ccc2[nH]cc(CCNC(=O)COc3ccc4ccc(=O)oc4c3)c2c1	-10.1	-2.4	42.2*	11.2	5.1	-0.1	/	/	6.2
COc1ccc(Cc2c(O)nc(SCC(=O)c3ccc(OC)cc3)[nH]c2=O)cc1	5.8	4.7	3.8	-4.3	1.4	-0.6	/	/	/
